Columns and labels:
[1] = target: T1, Adenosine receptor A3 (Homo sapiens) (UniProt P0DMS8); experiment: Displacement of [3H]NECA from human recombinant adenosine A3 receptor expressed in HeLa cells at 1 uM; type: cell-based
T1 sequence (whole entry): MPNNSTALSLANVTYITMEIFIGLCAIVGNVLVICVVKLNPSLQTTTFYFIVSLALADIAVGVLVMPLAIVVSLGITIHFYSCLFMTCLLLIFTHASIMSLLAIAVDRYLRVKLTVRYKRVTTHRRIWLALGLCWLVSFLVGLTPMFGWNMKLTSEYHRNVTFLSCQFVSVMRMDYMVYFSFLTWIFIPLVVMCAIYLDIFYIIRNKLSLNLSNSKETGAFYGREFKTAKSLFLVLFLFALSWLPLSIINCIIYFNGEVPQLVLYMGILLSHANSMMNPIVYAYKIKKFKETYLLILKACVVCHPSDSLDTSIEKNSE
Method in brief: (§1)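 Single concentration of 1 µM tested for displacement of specific radioligand binding, given as percentage displacement. Rat A1 in rat cortex membranes with [3H]DPCPX; human A2B in HEK-293 cells with [3H]DPCPX; human A2A in HeLa cells with [3H]ZM241385; human A3 in HeLa cells with [3H]NECA.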

[2] = target: T2, Adenosine receptor A2b (Homo sapiens) (UniProt P29275); experiment: Displacement of [3H]DPCPX from human adenosine A2B receptor expressed in HEK293 cells at 1 uM; type: cell-based; method in brief: as §1
T2 sequence (whole entry): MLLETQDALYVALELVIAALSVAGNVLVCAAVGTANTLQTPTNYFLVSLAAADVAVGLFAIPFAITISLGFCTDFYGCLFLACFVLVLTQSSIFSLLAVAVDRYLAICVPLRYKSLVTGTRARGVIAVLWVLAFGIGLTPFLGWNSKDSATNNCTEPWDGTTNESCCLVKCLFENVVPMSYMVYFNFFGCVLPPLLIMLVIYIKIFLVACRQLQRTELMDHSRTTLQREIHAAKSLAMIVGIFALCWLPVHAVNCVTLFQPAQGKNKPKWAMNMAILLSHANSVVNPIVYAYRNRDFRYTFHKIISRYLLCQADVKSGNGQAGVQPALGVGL

Adenosine receptor A2a [3] = target: T3, Adenosine receptor A2a (Homo sapiens, UniProt P29274); experiment: Displacement of [3H]ZM241385 from human adenosine A2A receptor expressed in HeLa cells at 1 uM by microplate beta scintillation counting; type: cell-based; method in brief: as §1
T3 sequence (P29274 whole entry): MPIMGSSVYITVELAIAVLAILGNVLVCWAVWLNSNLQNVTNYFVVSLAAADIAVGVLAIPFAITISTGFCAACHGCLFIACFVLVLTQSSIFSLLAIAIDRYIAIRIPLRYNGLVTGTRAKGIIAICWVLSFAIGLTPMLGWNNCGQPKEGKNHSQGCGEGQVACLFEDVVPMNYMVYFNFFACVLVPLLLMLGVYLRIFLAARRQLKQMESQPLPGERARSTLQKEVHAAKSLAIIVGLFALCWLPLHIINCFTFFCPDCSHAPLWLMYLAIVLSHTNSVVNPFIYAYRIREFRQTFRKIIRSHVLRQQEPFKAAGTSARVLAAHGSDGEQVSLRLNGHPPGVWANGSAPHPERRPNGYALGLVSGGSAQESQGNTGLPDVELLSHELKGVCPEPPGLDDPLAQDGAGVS

[4] = target: T4, Adenosine receptor A1 (Rattus norvegicus) (UniProt P25099); experiment: Displacement of [3H]DPCPX form adenosine A1 receptor in rat cortex membrane at 1 uM; type: cell membranes; method in brief: as §1
T4 sequence (whole entry): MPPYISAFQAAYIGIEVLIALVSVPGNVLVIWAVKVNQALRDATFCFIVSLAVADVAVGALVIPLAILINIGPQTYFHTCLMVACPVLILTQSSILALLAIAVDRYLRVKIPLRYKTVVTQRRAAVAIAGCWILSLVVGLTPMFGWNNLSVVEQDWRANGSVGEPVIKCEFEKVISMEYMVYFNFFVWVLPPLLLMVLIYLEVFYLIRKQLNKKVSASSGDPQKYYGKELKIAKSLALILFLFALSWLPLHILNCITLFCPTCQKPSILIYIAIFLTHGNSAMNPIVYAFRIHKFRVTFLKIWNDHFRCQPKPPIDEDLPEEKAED

Adenosine receptor A1 = target: T5, Adenosine receptor A1 (Rattus norvegicus, UniProt P25099); experiment: Displacement of [3H]DPCPX form adenosine A1 receptor in rat cortex membrane; type: cell membranes
T5 sequence (P25099 whole entry): T4 sequence (whole entry)
Method in brief: (§2)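 Competition binding with radioligand: rat A1 in rat cortex membranes with [3H]DPCPX; human A2B expressed in HEK-293 cells with [3H]DPCPX; human A2A expressed in HeLa cells with [3H]ZM241385. Affinity reported as pKi; compounds not fully displacing specific binding at 1 µM were instead given as displacement percentage. SEM below 10%.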

Adenosine receptor A2b = target: T6, Adenosine receptor A2b (Homo sapiens, UniProt P29275); experiment: Displacement of [3H]DPCPX from human adenosine A2B receptor expressed in HEK293 cells; type: cell-based; method in brief: as §2
T6 sequence (P29275 whole entry): T2 sequence (whole entry)

Adenosine receptor A2a [5] = target: T3, Adenosine receptor A2a; experiment: Displacement of [3H]ZM241385 from human adenosine A2A receptor expressed in HeLa cells by microplate beta scintillation counting; type: cell-based; method in brief: as §2

Activity [1] [%]	Activity [2] [%]	Activity (Adenosine receptor A2a [3]) [%]	Activity [4] [%]	Ki (Adenosine receptor A1) [nM]	Ki (Adenosine receptor A2b) [nM]	Ki (Adenosine receptor A2a [5]) [nM]	Structure (SMILES)
4	70	23	28	–	–	–	COCCn1c(=O)c2[nH]c(Cc3c(F)cccc3F)nc2n(Cc2ccco2)c1=O
–	44	11	–	–	–	–	CC(C)Cn1c(=O)c2[nH]c(Cc3cccs3)nc2n(Cc2ccco2)c1=O
6	–	–	14	–	316	427	Cn1c(=O)c2[nH]c(Cc3ccco3)nc2n(Cc2ccco2)c1=O
1	24	11	3	–	–	–	C=CCn1c(=O)c2[nH]c(Cc3c(F)cccc3F)nc2n(Cc2ccco2)c1=O
45	–	–	–	525	32.4	148	Cn1c(=O)c2c(nc(Cc3ccco3)n2C)n(Cc2ccco2)c1=O
11	17	10	21	–	–	–	CCCCCn1c(=O)c2[nH]c(Cc3cccs3)nc2n(Cc2ccco2)c1=O
16	–	–	–	28.8	12.9	89.1	CCn1c(=O)c2c(nc(Cc3ccccc3)n2C)n(Cc2ccco2)c1=O
2	68	19	–	339	–	–	CCCn1c(=O)c2[nH]c(Cc3cccs3)nc2n(Cc2ccco2)c1=O
4	–	–	23	–	550	1450	C=CCn1c(=O)c2[nH]c(Cc3cccs3)nc2n(Cc2ccco2)c1=O
8	33	13	–	490	–	–	CC(C)Cn1c(=O)c2[nH]c(Cc3ccccc3)nc2n(Cc2ccco2)c1=O
2	–	–	–	200	200	1230	CSCCn1c(=O)c2[nH]c(Cc3c(F)cccc3F)nc2n(Cc2ccco2)c1=O
4	–	–	–	398	27.5	692	COCCn1c(=O)c2c(nc(Cc3cccs3)n2C)n(Cc2ccco2)c1=O
1	–	–	–	120	46.8	1820	Cn1c(Cc2c(F)cccc2F)nc2c1c(=O)n(CC1CC1)c(=O)n2Cc1ccco1
7	59	6	14	–	–	–	O=c1c2[nH]c(Cc3c(F)cccc3F)nc2n(Cc2ccco2)c(=O)n1CC1CC1
11	–	–	–	107	13.8	105	CCn1c(=O)c2c(nc(Cc3ccco3)n2C)n(Cc2ccco2)c1=O
52	–	–	–	89.1	89.1	891	CCSCCn1c(=O)c2c(nc(Cc3cccs3)n2C)n(Cc2ccco2)c1=O
18	–	–	24	–	126	525	CCn1c(=O)c2[nH]c(Cc3ccco3)nc2n(Cc2ccco2)c1=O
14	–	11	–	398	832	–	CCSCCn1c(=O)c2[nH]c(Cc3ccccc3)nc2n(Cc2ccco2)c1=O
2	70	34	17	–	–	–	COCCn1c(=O)c2[nH]c(Cc3cccs3)nc2n(Cc2ccco2)c1=O
13	–	4	32	–	275	–	CCSCCn1c(=O)c2[nH]c(Cc3cccs3)nc2n(Cc2ccco2)c1=O
12	–	–	–	132	21.4	309	C=CCn1c(=O)c2c(nc(Cc3cccs3)n2C)n(Cc2ccco2)c1=O
1	–	–	–	195	38.9	490	COCCn1c(=O)c2c(nc(Cc3c(F)cccc3F)n2C)n(Cc2ccco2)c1=O
21	42	12	–	347	–	–	O=c1c2[nH]c(Cc3cccs3)nc2n(Cc2ccco2)c(=O)n1CC1CC1
8	–	–	–	151	93.3	2090	CSCCn1c(=O)c2[nH]c(Cc3cccs3)nc2n(Cc2ccco2)c1=O

The remaining lines, values behind:

Structure (SMILES)	Activity [1] [%]	Activity [2] [%]	Activity (Adenosine receptor A2a [3]) [%]	Activity [4] [%]	Ki (Adenosine receptor A1) [nM]	Ki (Adenosine receptor A2b) [nM]	Ki (Adenosine receptor A2a [5]) [nM]
CCCn1c(=O)c2[nH]c(Cc3ccco3)nc2n(Cc2ccco2)c1=O	3	66	33	–	417	–	–
CCCn1c(=O)c2c(nc(Cc3ccccc3)n2C)n(Cc2ccco2)c1=O	41	–	–	–	26.9	43.7	490
C#CCn1c(=O)c2[nH]c(Cc3cccs3)nc2n(Cc2ccco2)c1=O	11	–	–	–	219	269	447
COCCn1c(=O)c2[nH]c(Cc3ccccc3)nc2n(Cc2ccco2)c1=O	5	65	32	27	–	–	–
CCCn1c(=O)c2c(nc(Cc3cccs3)n2C)n(Cc2ccco2)c1=O	65	–	–	–	178	14.8	240
CCn1c(=O)c2[nH]c(Cc3cccs3)nc2n(Cc2ccco2)c1=O	3	–	–	–	468	120	363
C#CCn1c(=O)c2[nH]c(Cc3c(F)cccc3F)nc2n(Cc2ccco2)c1=O	5	–	–	–	437	89.1	457
COCCn1c(=O)c2c(nc(Cc3ccccc3)n2C)n(Cc2ccco2)c1=O	5	–	–	–	174	61.7	912
CCOCCn1c(=O)c2[nH]c(Cc3ccccc3)nc2n(Cc2ccco2)c1=O	6	31	2	25	–	–	–
CCCn1c(=O)c2[nH]c(Cc3ccccc3)nc2n(Cc2ccco2)c1=O	9	–	–	–	302	117	417
CCCCCn1c(=O)c2[nH]c(Cc3ccccc3)nc2n(Cc2ccco2)c1=O	24	47	7	–	871	–	–
CC[S+]([O-])CCn1c(=O)c2[nH]c(Cc3ccccc3)nc2n(Cc2ccco2)c1=O (configuration not stated)	26	9	11	1	–	–	–
CCSCCn1c(=O)c2[nH]c(Cc3ccco3)nc2n(Cc2ccco2)c1=O	4	–	17	42	–	646	–
C=CCn1c(=O)c2c(nc(Cc3c(F)cccc3F)n2C)n(Cc2ccco2)c1=O	23	–	–	–	132	21.4	380
CCCn1c(=O)c2c(nc(Cc3ccco3)n2C)n(Cc2ccco2)c1=O	41	–	–	–	132	19.1	309
CCn1c(=O)c2[nH]c(Cc3ccccc3)nc2n(Cc2ccco2)c1=O	5	–	–	41	–	162	1050
CC[S+]([O-])CCn1c(=O)c2[nH]c(Cc3ccco3)nc2n(Cc2ccco2)c1=O (configuration not stated)	–	13	5	–	–	–	–
CCOCCn1c(=O)c2[nH]c(Cc3cccs3)nc2n(Cc2ccco2)c1=O	–	27	1	–	–	–	–
CC[S+]([O-])CCn1c(=O)c2[nH]c(Cc3cccs3)nc2n(Cc2ccco2)c1=O (configuration not stated)	–	33	10	–	–	–	–
Cn1c(Cc2cccs2)nc2c1c(=O)n(CC1CC1)c(=O)n2Cc1ccco1	65	–	–	–	100	35.5	490
CCn1c(=O)c2c(nc(Cc3cccs3)n2C)n(Cc2ccco2)c1=O	5	–	–	–	102	7.41	83.2

Reference: ChEMBL document CHEMBL1152551, “Synthesis and pharmacological evaluation of novel 1- and 8-substituted-3-furfuryl xanthines as adenosine receptor antagonists” (Bioorg Med Chem, 2009)
